Measured values as given in ChEMBL document CHEMBL3414472, “Synthesis, SAR, and series evolution of novel oxadiazole-containing 5-lipoxygenase activating protein inhibitors: discovery of 2-[4-(3-{(r)-1-[4-(2-amino-pyrimidin-5-yl)-phenyl]-1-cyclopropyl-ethyl}-[1,2,4]oxadiazol-5-yl)-pyrazol-1-yl]-N,N-dimethyl-acetamide (BI 665915)” (J Med Chem, 2015).
Values after ≈ are worked out from the molar mass of the structure shown.

Columns and labels:
[1] = target: T1, Arachidonate 5-lipoxygenase-activating protein (Homo sapiens, UniProt P20292); assay: Inhibition of FLAP in calcimycin-stimulated human whole blood assessed as inhibition of LTB4 synthesis preincubated for 15 mins followed by calcimycin stimulation measured after 30 mins
T1 sequence (P20292 whole entry): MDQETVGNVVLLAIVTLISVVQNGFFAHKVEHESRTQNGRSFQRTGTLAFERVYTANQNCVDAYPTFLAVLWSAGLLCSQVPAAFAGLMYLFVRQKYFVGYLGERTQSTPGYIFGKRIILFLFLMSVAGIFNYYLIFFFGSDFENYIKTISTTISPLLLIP
Summary of the method: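 Heparinized human volunteer blood preincubated with compound 15 min at 37 °C, 5 % CO2; calcimycin 100 µM final, 30 min at 37 °C; spun 2000 rpm 5 min at 4 °C. Supernatant LTB4 measured by HTRF competition (LTB4-XL665 plus anti-LTB4 cryptate, 2 h room temperature). Geometric mean (n ≥ 3) of duplicate 10-point curves.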

[2] = target: T1, Arachidonate 5-lipoxygenase-activating protein; assay: Displacement of [125I]-L-691831 from human FLAP expressed in insect SF9 cell membranes after 2 hrs by Topcount analysis
[3] = Aqueous equilibrium solubility of the compound in crystalline form in citric acid/disodium phosphate buffer at pH 6.8 after 24 hrs of rotation by HPLC analysis; format: physicochemical
Summary of the method: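 Saturated solution of crystalline material in citric acid/disodium phosphate buffer pH 6.8 rotated 24 h; after centrifugation and filtration, dissolved concentration measured by HPLC.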

Cytochrome P450 2D6 [4] = target: T2, Cytochrome P450 2D6 (Homo sapiens, UniProt P10635); assay: Inhibition of CYP2D6 in human liver microsomes using dextromethorphan as substrate preincubated for 10 mins followed by NADPH addition measured after 6 mins; format: ADME
Summary of the method: (§1)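 Human liver microsomes (0.05 mg/mL protein) with cocktail substrates: 4 µM diclofenac (2C9), 3 µM dextromethorphan (2D6), 2.5 µM midazolam (3A4). Compound in 0.1 M potassium phosphate pH 7.4 preincubated 10 min at 37 °C; NADPH added, reaction 6 min at 37 °C.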

hERG (KCNH2) = hERG (KCNH2) (Homo sapiens, UniProt Q12809); assay: Inhibition of human ERG expressed in HEK293 cells assessed as change in tail current at 11 uM by manual patch clamp assay relative to control; format: cell-based; settings: HEK293 cells that express hERG
Summary of the method: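 Whole-cell manual patch clamp on HEK293 cells stably expressing human ERG, at room temperature (20-22 °C) in a perfusion chamber. Change in hERG tail current amplitude during the hyperpolarizing step measured with escalating compound concentrations.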

Cytochrome P450 2C9 [5] = target: T3, Cytochrome P450 2C9 (Homo sapiens, UniProt P11712); assay: Inhibition of CYP2C9 in human liver microsomes using dichlofenac as substrate preincubated for 10 mins followed by NADPH addition measured after 6 mins; format: ADME; summary of the method: as §1
Cytochrome P450 3A4 [6] = target: T4, Cytochrome P450 3A4 (Homo sapiens, UniProt P08684); assay: Inhibition of CYP3A4 in human liver microsomes using midazolam as substrate preincubated for 10 mins followed by NADPH addition measured after 6 mins; format: ADME; summary of the method: as §1
[7] = Metabolic stability in human liver microsomes at 1 uM preincubated for 10 mins followed by NADPH addition measured over 60 mins by LC/MS analysis relative to hepatic blood flow; format: ADME; settings: read-out: Stability
Summary of the method: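 Human liver microsomes (1 mg/mL protein) with test compound at 1 µM, preincubated 10 min at 37 °C before adding NADPH. Remaining compound followed over a 0–60 min time course, as duplicate 8-timepoint curves. The slope of ln(% remaining) against time gives clearance, expressed as percent of hepatic blood flow.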

[8] = target: T5, Arachidonate 5-lipoxygenase-activating protein (Mus musculus, UniProt P30355); assay: Inhibition of FLAP in calcimycin-stimulated mouse whole blood assessed as inhibition of LTB4 synthesis preincubated for 15 mins followed by calcimycin stimulation measured after 30 mins
T5 sequence (P30355 whole entry): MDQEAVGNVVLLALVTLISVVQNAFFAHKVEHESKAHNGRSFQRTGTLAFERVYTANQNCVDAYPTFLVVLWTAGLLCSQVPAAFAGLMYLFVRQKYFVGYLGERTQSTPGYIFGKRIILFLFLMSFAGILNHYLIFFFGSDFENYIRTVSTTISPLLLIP
Summary of the method: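 Mouse whole blood run by the same protocol as the human whole blood LTB4 assay (compound 15 min at 37 °C, 100 µM final calcimycin 30 min, HTRF LTB4 read-out). Geometric mean (n ≥ 3) of duplicate 8-point curves.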

Cytochrome P450 2C9 [9] = target: T3, Cytochrome P450 2C9; assay: Inhibition of CYP2C9 in human liver microsomes using dichlofenac as substrate at 30 uM preincubated for 10 mins followed by NADPH addition measured after 6 mins; format: ADME; settings: 0.1 h
Cytochrome P450 2D6 [10] = target: T2, Cytochrome P450 2D6; assay: Inhibition of CYP2D6 in human liver microsomes using dextromethorphan as substrate at 30 uM preincubated for 10 mins followed by NADPH addition measured after 6 mins; format: ADME; settings: 0.1 h
Cytochrome P450 3A4 [11] = target: T4, Cytochrome P450 3A4; assay: Inhibition of CYP3A4 in human liver microsomes using midazolam as substrate at 30 uM preincubated for 10 mins followed by NADPH addition measured after 6 mins; format: ADME; settings: 0.1 h

Sequence of hERG (KCNH2) (Q12809 whole entry, the tested form may be a part): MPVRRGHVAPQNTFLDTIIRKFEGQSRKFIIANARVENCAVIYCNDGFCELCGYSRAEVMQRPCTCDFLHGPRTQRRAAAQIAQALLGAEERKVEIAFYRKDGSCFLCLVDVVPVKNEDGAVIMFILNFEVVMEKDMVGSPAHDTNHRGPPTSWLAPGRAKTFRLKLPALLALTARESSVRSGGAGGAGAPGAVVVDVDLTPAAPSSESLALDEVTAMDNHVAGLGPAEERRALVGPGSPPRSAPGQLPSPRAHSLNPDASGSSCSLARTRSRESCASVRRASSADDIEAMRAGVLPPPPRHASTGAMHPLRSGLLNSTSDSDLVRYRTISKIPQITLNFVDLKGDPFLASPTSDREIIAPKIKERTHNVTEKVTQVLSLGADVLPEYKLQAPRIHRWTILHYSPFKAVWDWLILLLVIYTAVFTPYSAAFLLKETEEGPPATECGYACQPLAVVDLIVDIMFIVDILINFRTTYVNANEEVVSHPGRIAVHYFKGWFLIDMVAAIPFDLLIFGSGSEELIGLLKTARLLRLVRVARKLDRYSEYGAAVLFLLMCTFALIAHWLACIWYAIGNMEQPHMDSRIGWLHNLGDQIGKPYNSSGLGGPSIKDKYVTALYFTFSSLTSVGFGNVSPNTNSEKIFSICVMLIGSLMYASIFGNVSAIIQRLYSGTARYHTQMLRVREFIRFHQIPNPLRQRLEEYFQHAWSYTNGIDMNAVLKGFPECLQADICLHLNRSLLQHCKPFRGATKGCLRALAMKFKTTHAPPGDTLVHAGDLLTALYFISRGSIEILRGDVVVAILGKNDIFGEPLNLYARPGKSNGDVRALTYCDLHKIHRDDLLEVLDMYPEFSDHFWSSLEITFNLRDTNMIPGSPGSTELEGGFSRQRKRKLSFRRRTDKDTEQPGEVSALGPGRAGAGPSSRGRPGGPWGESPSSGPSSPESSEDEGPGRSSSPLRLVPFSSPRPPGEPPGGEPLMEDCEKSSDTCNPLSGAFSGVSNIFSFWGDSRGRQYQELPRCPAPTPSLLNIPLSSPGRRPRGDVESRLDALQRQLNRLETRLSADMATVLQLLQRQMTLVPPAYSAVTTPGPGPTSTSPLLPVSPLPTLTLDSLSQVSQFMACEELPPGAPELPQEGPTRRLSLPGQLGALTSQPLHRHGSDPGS
T4 sequence (P08684 whole entry): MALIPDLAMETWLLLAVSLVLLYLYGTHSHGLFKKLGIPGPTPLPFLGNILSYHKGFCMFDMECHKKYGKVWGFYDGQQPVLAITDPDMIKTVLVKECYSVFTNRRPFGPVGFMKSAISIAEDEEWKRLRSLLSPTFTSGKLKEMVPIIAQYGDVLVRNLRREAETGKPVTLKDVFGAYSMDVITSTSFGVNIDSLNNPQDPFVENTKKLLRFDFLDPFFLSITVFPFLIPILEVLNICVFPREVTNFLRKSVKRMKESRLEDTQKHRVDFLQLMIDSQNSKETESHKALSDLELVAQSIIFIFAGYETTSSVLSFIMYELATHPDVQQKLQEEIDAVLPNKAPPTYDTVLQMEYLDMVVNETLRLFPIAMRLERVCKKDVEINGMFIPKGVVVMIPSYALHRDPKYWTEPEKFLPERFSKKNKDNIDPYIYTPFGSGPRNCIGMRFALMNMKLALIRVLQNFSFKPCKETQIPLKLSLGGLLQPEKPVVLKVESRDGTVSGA
T2 sequence (P10635 whole entry): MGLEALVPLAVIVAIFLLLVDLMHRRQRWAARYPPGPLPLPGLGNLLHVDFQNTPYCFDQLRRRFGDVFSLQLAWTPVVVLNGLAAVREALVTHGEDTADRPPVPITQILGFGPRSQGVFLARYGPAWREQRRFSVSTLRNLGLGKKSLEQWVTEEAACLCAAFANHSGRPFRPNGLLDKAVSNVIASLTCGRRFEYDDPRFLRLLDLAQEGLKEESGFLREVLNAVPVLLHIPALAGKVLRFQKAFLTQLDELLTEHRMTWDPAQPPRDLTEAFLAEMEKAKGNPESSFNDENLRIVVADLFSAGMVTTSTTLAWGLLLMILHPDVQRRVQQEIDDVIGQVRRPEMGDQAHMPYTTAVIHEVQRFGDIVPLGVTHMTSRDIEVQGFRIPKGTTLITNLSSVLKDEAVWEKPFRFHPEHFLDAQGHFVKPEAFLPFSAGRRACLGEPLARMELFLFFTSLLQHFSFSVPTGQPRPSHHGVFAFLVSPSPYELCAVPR
T3 sequence (P11712 whole entry): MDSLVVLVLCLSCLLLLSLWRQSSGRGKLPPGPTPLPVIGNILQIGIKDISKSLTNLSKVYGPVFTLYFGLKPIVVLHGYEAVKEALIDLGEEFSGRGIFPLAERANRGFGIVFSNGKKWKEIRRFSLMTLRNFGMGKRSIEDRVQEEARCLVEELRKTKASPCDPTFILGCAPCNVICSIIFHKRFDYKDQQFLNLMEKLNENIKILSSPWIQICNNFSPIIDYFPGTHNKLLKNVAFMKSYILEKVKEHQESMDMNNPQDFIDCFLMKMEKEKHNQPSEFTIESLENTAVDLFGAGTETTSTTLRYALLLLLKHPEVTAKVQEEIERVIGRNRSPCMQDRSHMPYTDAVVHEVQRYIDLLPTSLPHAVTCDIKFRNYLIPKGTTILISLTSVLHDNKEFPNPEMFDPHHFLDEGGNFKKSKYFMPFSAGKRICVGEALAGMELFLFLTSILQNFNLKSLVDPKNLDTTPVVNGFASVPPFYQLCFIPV

Row | IC50 [1] [nM] | SMILES | also measured
1 | 470 | Nc1ncc(-c2ccc(C3(c4noc(-c5ccccc5)n4)CCC3)cc2)cn1 | –
2 | 93 | Cn1cc(-c2nc(C(C)(C)c3ccc(-c4cnc(N)nc4)cc3)no2)cn1 | –
3 | 240 | NCCn1cc(-c2nc(C3(c4ccc(-c5cnc(N)nc5)cc4)CCC3)no2)cn1 | –
4 | 20 | CC(C)(O)Cn1cc(-c2nc([C@@](C)(c3ccc(-c4cnc(N)nc4)cc3)C3CC3)no2)cn1 | IC50 (Cytochrome P450 2D6 [4]): > 30000 nM; inhibition at 11 µM (hERG (KCNH2)): 16%; solubility thermodynamic at 24 h [3]: 32 µg/mL (≈ 71.8 µM); IC50 (Cytochrome P450 2C9 [5]): 4000 nM; IC50 (Cytochrome P450 3A4 [6]): > 30000 nM; hepatic extraction ratio at 1 h, 1 µM [7]: 0.24; IC50 [8]: 1500 nM; IC50 [2]: 2.1 nM
5 | 160 | Nc1ncc(-c2ccc(C3(c4noc(-c5cc[nH]n5)n4)CCC3)cc2)cn1 | –
6 | > 5000 | CS(=O)(=O)Nc1nc(C2(c3ccc(-c4cnc(N)nc4)cc3)CCC2)no1 | –
7 | > 5000 | Nc1ncc(-c2ccc(C3(c4noc(-c5cnn(CC(=O)O)c5)n4)CCC3)cc2)cn1 | IC50 [2]: 18 nM
8 | 820 | Nc1ncc(-c2ccc(C3(c4noc(-c5ccncn5)n4)CCC3)cc2)cn1 | –
9 | 200 | Nc1ncc(-c2ccc(C3(c4noc(-c5cscn5)n4)CCC3)cc2)cn1 | –
10 | 1500 | Cn1cc(-c2nc(C3(c4ccc(-c5cnc(N)nc5)cc4)CC(C)(C)C3)no2)cn1 | –
11 | 47 | CN(C)CCn1cc(-c2nc(C3(c4ccc(-c5cnc(N)nc5)cc4)CCC3)no2)cn1 | IC50 (Cytochrome P450 2D6 [4]): 10000 nM; solubility thermodynamic at 24 h [3]: 270 µg/mL (≈ 627 µM); IC50 (Cytochrome P450 2C9 [5]): 7000 nM; inhibition (INH) (Cytochrome P450 3A4 [11]): Not Active
12 | 110 | Nc1ncc(-c2ccc(C3(c4noc(-c5cn[nH]c5)n4)CCC3)cc2)cn1 | solubility thermodynamic at 24 h [3]: 0.4 µg/mL (≈ 1.11 µM)
13 | 240 | Nc1ncc(-c2ccc(C3(c4noc(-c5ccnnc5)n4)CCC3)cc2)cn1 | –

Continued, compound first:

Row | SMILES | IC50 [1] [nM] | also measured
14 | Cn1cc(-c2nc([C@](C)(c3ccc(-c4cnc(N)nc4)cc3)C3CCC3)no2)cn1 | 3200 | –
15 | CNc1ncc(-c2ccc([C@](C)(c3noc(-c4cnn(CC(=O)N(C)C)c4)n3)C3CC3)cc2)cn1 | 30 | IC50 [2]: 2.9 nM
16 | Cn1cc(-c2nc([C@](C)(c3ccc(-c4cnc(N)nc4)cc3)C3CC3)no2)cn1 | 350 | –
17 | Nc1ncc(-c2ccc(C3(c4noc(-c5cccnn5)n4)CCC3)cc2)cn1 | 400 | –
18 | Cn1cc(-c2nc(C3(c4ccc(-c5cnc(N)nc5)cc4)CCC3)no2)cn1 | – | solubility thermodynamic at 24 h [3]: 0.03 µg/mL (≈ 0.0803 µM)
19 | Nc1ncc(-c2ccc(C3(c4noc(-c5cocn5)n4)CCC3)cc2)cn1 | 310 | –
20 | CC(C)Nc1ncc(-c2ccc([C@](C)(c3noc(-c4cnn(CC(=O)N(C)C)c4)n3)C3CC3)cc2)cn1 | > 50000 | IC50 [2]: > 1000 nM
21 | Cn1cc(-c2nc([C@@](C)(c3ccc(-c4cnc(N)nc4)cc3)C3CC3)no2)cn1 | 15 | –
22 | Cn1cc(-c2nc(Cc3ccc(-c4cnc(N)nc4)cc3)no2)cn1 | > 5000 | IC50 [2]: > 1000 nM
23 | CCNc1nc(C2(c3ccc(-c4cnc(N)nc4)cc3)CCC2)no1 | 460 | –
24 | Nc1ncc(-c2ccc(C3(c4noc(-c5cccnc5)n4)CCC3)cc2)cn1 | 250 | –
25 | CC(C)[C@](C)(c1ccc(-c2cnc(N)nc2)cc1)c1noc(-c2cnn(C)c2)n1 | 33 | –
26 | Nc1ncc(-c2ccc(C3(c4noc(-c5c[nH]cn5)n4)CCC3)cc2)cn1 | 270 | –
27 | CC(C)(O)Cn1cc(-c2nc(C3(c4ccc(-c5cnc(N)nc5)cc4)CCC3)no2)cn1 | – | IC50 (Cytochrome P450 2D6 [4]): 3000 nM; inhibition at 11 µM (hERG (KCNH2)): 51%; solubility thermodynamic at 24 h [3]: 3.1 µg/mL (≈ 7.18 µM); IC50 (Cytochrome P450 2C9 [5]): 6000 nM; IC50 (Cytochrome P450 3A4 [6]): > 30000 nM
28 | Nc1ncc(-c2ccc(C3(c4noc(-c5nc[nH]n5)n4)CCC3)cc2)cn1 | 2700 | –
29 | CC(C)C(c1ccc(-c2cnc(N)nc2)cc1)c1noc(-c2cnn(C)c2)n1 (racemic) | 190 | –
30 | Nc1ncc(-c2ccc(C3(c4noc(-c5ccc[nH]c5=O)n4)CCC3)cc2)cn1 | > 5000 | –
31 | CC(C)[C@@](C)(c1ccc(-c2cnc(N)nc2)cc1)c1noc(-c2cnn(C)c2)n1 | 360 | –
32 | Cn1cc(-c2nc(C3(c4ccc(-c5cnc(N)nc5)cc4)CC3)no2)cn1 | 2200 | –
33 | CCNc1ncc(-c2ccc(C(C)(c3noc(-c4cnn(CC(=O)N(C)C)c4)n3)C3CC3)cc2)cn1 (racemic) | 1000 | –
34 | CN(C)C(=O)Cn1cc(-c2nc(C3(c4ccc(-c5cnc(N)nc5)cc4)CCC3)no2)cn1 | 81 | inhibition (INH) (Cytochrome P450 2C9 [9]): Not Active; inhibition (INH) (Cytochrome P450 2D6 [10]): Not Active; solubility thermodynamic at 24 h [3]: 20 µg/mL (≈ 45 µM); IC50 [2]: 3.6 nM
35 | COCCn1cc(-c2nc(C3(c4ccc(-c5cnc(N)nc5)cc4)CCC3)no2)cn1 | – | solubility thermodynamic at 24 h [3]: 9.3 µg/mL (≈ 22.3 µM)
36 | CN(C)C(=O)Cn1cc(-c2nc([C@@](C)(c3ccc(-c4ccc(N)nc4)cc3)C3CC3)no2)cn1 | 66 | –
37 | Nc1ncc(-c2ccc(C3(c4noc(-c5cnccn5)n4)CCC3)cc2)cn1 | 360 | –
38 | CC(C)C(C)(c1ccc(-c2cnc(N)nc2)cc1)c1noc(-c2cnn(C)c2)n1 (racemic) | 46 | –
39 | Nc1ncc(-c2ccc(C3(c4noc(-c5cncnc5)n4)CCC3)cc2)cn1 | 340 | –
40 | CN(C)CCn1cc(-c2nc([C@@](C)(c3ccc(-c4cnc(N)nc4)cc3)C3CC3)no2)cn1 | 14 | IC50 (Cytochrome P450 2D6 [4]): 10000 nM; inhibition at 11 µM (hERG (KCNH2)): 31%; solubility thermodynamic at 24 h [3]: > 1100 µg/mL; IC50 (Cytochrome P450 2C9 [5]): > 30000 nM; IC50 (Cytochrome P450 3A4 [6]): > 30000 nM; hepatic extraction ratio at 1 h, 1 µM [7]: 0.4
41 | Cn1cc(-c2nc([C@@](C)(c3ccc(-c4cnc(N)nc4)cc3)C3CCC3)no2)cn1 | 91 | –
42 | Nc1ncc(-c2ccc(C3(c4noc(-c5c[nH]nn5)n4)CCC3)cc2)cn1 | 2100 | –
43 | CN(C)C(=O)Cn1cc(-c2nc([C@@](C)(c3ccc(-c4cnc(N)cn4)cc3)C3CC3)no2)cn1 | 73 | –
